Bioassay records from PubChem BioAssay.
Sampled rows, rich in hits. Any-hit rate of the full collection: about 1.8%.
M5 PAM: CHRM5 positive allosteric modulation. P08912. 360,000 compounds, 0.3% hits. activation, % at 3 µM. AID 624038. CHO-K1 hM5, Fluo-8 calcium, ACh EC20 PAM; 0% = ACh EC20, 100% = ACh EC100;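 active = activation above the run cutoff, the mean activation of all test compounds plus 3 SD, cut at about 18% in these data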
Target sequence (P08912 whole entry, looked up): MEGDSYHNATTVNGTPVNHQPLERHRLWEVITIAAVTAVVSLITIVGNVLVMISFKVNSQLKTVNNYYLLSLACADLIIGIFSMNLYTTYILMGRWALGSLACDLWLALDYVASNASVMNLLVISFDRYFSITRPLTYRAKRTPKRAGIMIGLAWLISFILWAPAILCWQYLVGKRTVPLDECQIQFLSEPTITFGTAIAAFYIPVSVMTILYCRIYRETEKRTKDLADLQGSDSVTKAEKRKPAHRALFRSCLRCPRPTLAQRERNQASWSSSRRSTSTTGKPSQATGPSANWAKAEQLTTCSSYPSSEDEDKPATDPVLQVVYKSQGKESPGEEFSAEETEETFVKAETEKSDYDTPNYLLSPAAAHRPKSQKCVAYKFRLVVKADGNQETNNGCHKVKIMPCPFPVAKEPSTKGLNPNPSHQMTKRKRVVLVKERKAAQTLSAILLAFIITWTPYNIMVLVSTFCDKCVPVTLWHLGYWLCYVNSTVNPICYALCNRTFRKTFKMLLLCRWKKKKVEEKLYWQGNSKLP
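Assay system: CHO-K1 hM5 cells. Also added: acetylcholine at EC20 concentration, added after compound. Dosing: 3 µM, single dose. Times: compound preincubation 140 s before EC20 acetylcholine addition. Signal: Fluo-8 calcium fluorescence. Measure: % activation relative to EC20 and EC100 ACh responses. Repeats: singlicate, one well per test compound.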
M5 ag: CHRM5 agonism in calcium assay; P08912; CHO-K1 hM5 cells, Fluo-8 calcium fluorescence; 0% DMSO wells, 100% maximal acetylcholine response; activation, % at 3 µM; 360,000 compounds, 0.19% hits;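 active = activation above the run's mean over test compounds plus 3 SD, cut at about 23% in these data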;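 note: signal is peak over basal fluorescence ratio across the kinetic read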
M5 antag: blocks acetylcholine activation of human M5 receptor; P08912; CHO-hM5 cells, Fluo-8 calcium fluorescence, ACh EC80; inhibition, % at 3 µM; 360,000 compounds, 0.59% hits; AID 624040;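 active = inhibition above a per-plate cutoff, the mean of that plate's test compounds plus 3 SD, cut at about 27% in these data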;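 note: 0% = acetylcholine EC80 with DMSO and 100% = DMSO without agonist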
CHRM4 agonist: CHRM4 agonism in calcium assay; activation, % at 3 µM; 360,000 compounds, 0.14% hits; AID 624127; CHO-K1 hM4/Gqi5, Fluo-8 calcium fluorescence; vehicle 0%, full acetylcholine response 100%; P08173;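 active = activation above the run mean over all test wells plus 3 SD, cut at about 32% in these data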;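 note: peak over basal fluorescence ratio per well then scaled between controls; 0% = DMSO wells and 100% = acetylcholine at EC100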
CHRM4 PAM: CHRM4 positive allosteric modulation; CHO-K1 hM4/Gqi5, Fluo-8 calcium fluorescence, ACh EC20; 0% = ACh EC20, 100% = maximal ACh; P08173; 360,000 compounds, 0.4% hits; AID 624126; activation, % at 3 µM;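 active = activation above its plate's cutoff, the mean activation of sample wells plus 3 SD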
CHRM4 antagonist: antagonists of human muscarinic M4 receptor (CHRM4); inhibition, % at 3 µM; AID 624125; 360,000 compounds, 0.73% hits; CHO-hM4 cells, ACh EC80, Fluo-8 calcium fluorescence; P08173;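 active = inhibition above its plate's cutoff, the mean inhibition of sample wells plus 3 SD, cut at about 27% in these data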;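 note: 0% = acetylcholine EC80 with DMSO and 100% = DMSO without agonist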
* = called active by the depositor.

SMILES | M5 PAM | M5 ag | M5 antag | CHRM4 agonist | CHRM4 PAM | CHRM4 antagonist
CNC(=O)c1ccc(NC(=O)CC2SC(N3CCCC3)=NC2=O)cc1 (stereo not drawn) | 1.6 | 3.6 | -3.6 | 2.3 | 22.1* | -2.2
C/C(=N\NC(=O)CNC(=O)c1cccc(F)c1)c1ccc2ccccc2c1 | -7.3 | -4.8 | 22.7 | -1.1 | -10.5 | 39.7*
CCCCNC(=O)c1sc(=S)n2c1[nH]c(=O)c1ccc(C(=O)NCCc3ccc(OC)c(OC)c3)cc12 | 24.6* | 2.1 | -27.3 | -0.4 | 15.4 | 3.7
CCn1cc(CNC(=O)C2CCC(=O)N(Cc3ccccc3F)C2)cn1 (stereo not drawn) | -3.5 | -3.7 | 7.8 | 1.9 | 4.7 | -17.9
CC(=O)Oc1ccccc1/C=C/c1ccc2ccccc2[n+]1C | -17.1 | -8.5 | 32.5* | 0.0 | -13.5 | 14.0
CCC(C)N(C(=O)COC(=O)CCc1c[nH]c2ccccc12)C1CCS(=O)(=O)C1 (stereo not drawn) | -1.9 | -2.7 | -13.8 | 4.1 | 5.9 | -10.3
CCCCCCCCCCCCCCCCn1cc[n+](C)c1 | -20.7 | -5.6 | 48.0* | 1.6 | -17.0 | 30.1*
CCS(=O)(=O)N1CCN(C(=O)c2ccco2)CC1 | 1.1 | 2.3 | -4.2 | 2.4 | 3.0 | -1.1
O=C(c1ccc(Br)o1)N1CCN(Cc2ccccc2Cl)CC1 | -6.2 | 0.0 | 3.8 | 2.5 | -4.7 | 8.3
CCc1ccc(C(=O)NNC(=O)c2c(CC)noc2C)cc1 | -4.6 | 1.8 | 2.3 | 1.0 | 9.3 | -7.2
Cc1cc(C(=O)CN2C(=O)NC(C)(c3ccc(F)c(F)c3)C2=O)c(C)n1C1CC1 (stereo not drawn) | -2.3 | 22.3 | 1.0 | 20.8 | 1.2 | -4.1
CCOc1cccc(OCCCCN2CCCCC2)c1 | -10.1 | -8.2 | 5.5 | 0.5 | -27.7 | 57.3*
CCOC(=O)c1c(NC(=O)c2ccc(S(=O)(=O)N3CCOCC3)cc2)sc2c1CCN(C)C2 | 0.4 | 1.6 | -3.7 | 2.5 | 19.3* | -18.4
CCOC(=O)Cn1c2c(c(=N)c3c1CCC3)CCC2 | 4.0 | -3.9 | -6.4 | 0.3 | 0.4 | 9.2
COC(=O)[C@]12CCCCC=C1N(Cc1ccc3c(c1)OCO3)C(=O)[C@H](CC(=O)NCc1ccc(C)o1)C2 | 1.7 | 1.6 | -5.0 | 10.1 | 10.2 | -13.8
COc1ccc(Cc2nc3ccccc3c(=O)n2N)cc1OC | 6.0 | 3.5 | -0.4 | 5.0 | 0.4 | -10.3
CCc1nc2c(OCc3ccccc3C(=O)OC)cccn2c1N(C)C(=O)Nc1ccccc1OC | -1.0 | -2.2 | 1.4 | -2.1 | 0.0 | -6.3
Cc1cccc(CNC(=O)C2CCC(=O)N(Cc3ccccc3F)C2)n1 (stereo not drawn) | 2.4 | -4.2 | -0.6 | 1.3 | 20.9* | -7.5
Cc1sc2ncnc(N3CCC(C(=O)NNC(=O)COc4ccc(Cl)cc4)CC3)c2c1C | -17.6 | 7.0 | 15.1 | 20.9 | -8.1 | 2.8
C=C(C)Cn1c2ccc(NC(=S)NCc3ccccc3F)cc2c(=O)n1C | -3.3 | 0.4 | 16.0 | 2.0 | -0.8 | -3.1
CCOc1cc(S(=O)(=O)NCc2ccncc2)ccc1Cl | -15.3 | 5.5 | 60.0* | 22.8 | -15.8 | 36.0*
CCN(CC(=O)Nc1ccccc1C(F)(F)F)C(=O)c1ccc(NC(=O)c2cccs2)cc1 | -8.6 | 2.7 | 6.4 | 13.1 | -10.6 | -2.3
CC1CCc2[nH]c3ccc(C(=O)N(C)CC(=O)Nc4ccccc4C(F)(F)F)cc3c2C1 (stereo not drawn) | -5.3 | 1.3 | 6.3 | 1.8 | -3.2 | -7.7
CCOc1ccc(C2C(C#N)=C(N)Oc3cc(C)n(Cc4ccco4)c(=O)c32)cc1OC (stereo not drawn) | 0.2 | 0.8 | -4.2 | 0.2 | -6.4 | 3.3
Cc1c(Br)c([N+](=O)[O-])nn1CC(=O)N1CCc2ccccc2C1 | 5.7 | -2.4 | -7.8 | 0.1 | -4.6 | -5.6
SMILES | M5 PAM | M5 ag | M5 antag | CHRM4 agonist | CHRM4 PAM | CHRM4 antagonist
CCCN1C(=O)/C(=C/c2ccc(N3CCCC3)c(C)c2)NC1=S | -45.9 | 69.4* | 62.2* | 77.0* | -19.0 | 53.5*
COc1ccc(N/C(N)=N/c2nc(C)cc(C)n2)cc1 | -6.7 | 0.5 | 2.6 | 7.1 | -9.9 | 14.1
CCn1ccnc1CN(C)C(=O)c1ccc(OC2CCN(CCc3ccccc3)CC2)cc1 | -15.9 | -10.6 | 46.5* | 0.9 | -11.6 | 43.1*
COC(=O)Cn1c(C(O)c2ccccc2)nc2ccccc21 (stereo not drawn) | -1.6 | 2.0 | -13.3 | -0.4 | -1.7 | 7.4
COc1cccc(Nc2nc(C(N)Cc3ccc(Cl)cc3)cs2)n1 (stereo not drawn) | 0.6 | 49.3* | 13.4 | 47.5* | 1.3 | 25.9
Cc1ccc(NC(=O)CSc2ncnc3ccccc23)cc1S(=O)(=O)N1CCCCC1 | -18.3 | 2.6 | 29.8* | 14.2 | -16.2 | 6.9
COc1ccccc1C(CC(=O)c1ccccc1)CC(=O)c1ccccc1 | -11.5 | -2.8 | -4.3 | -0.1 | -8.1 | -6.7
CC1Cc2c([nH]c3ccccc23)C2c3ccccc3CN12 (stereo not drawn) | -8.5 | 1.3 | 14.5 | 11.5 | -6.3 | 1.6
O=C(Nc1ccc2c(c1)OCCO2)c1ccccc1 | -9.6 | 1.5 | 16.4 | 21.5 | -14.3 | 28.8*
COc1ccc(C(=O)NNC(=O)CSc2nnnn2C)cc1 | 19.3* | 2.0 | -4.3 | 0.1 | 12.6 | 1.4
COc1ccc(Nc2ncnc3sccc23)cc1 | 1.5 | -1.2 | 19.8 | 1.9 | 4.3 | -2.8
O=c1c(-c2ccco2)nc2ccccc2n1C(c1ccccc1)c1nc2ccccc2[nH]1 (stereo not drawn) | 6.1 | -2.0 | -8.9 | 0.9 | -0.5 | 4.4
O=C1C=C(NNC(=O)c2ccncc2)CC(c2ccccc2)C1 (stereo not drawn) | -11.7 | 32.6* | 8.3 | 31.0 | -16.5 | 12.7
CCN1CCN(C(=O)c2cc3c(OC)c(OC)c(OC)cc3[nH]2)CC1 | -6.0 | -2.5 | 23.9 | 0.0 | -18.8 | 61.2*
CCc1nnc(NC(=O)c2cc(-c3ccccn3)nc3ccccc23)s1 | 2.2 | 4.7 | 5.1 | 0.8 | 19.4* | -1.8
O=S(=O)(c1ccc(NC(=S)Nc2ccccc2)cc1)N1CCOCC1 | 24.4* | -3.1 | -1.2 | 1.3 | 29.1* | -11.9
O=C(NCc1ccccc1)c1[nH]c(C(F)(F)F)nc1-c1ccccc1 | -1.1 | 6.3 | 14.4 | 4.3 | 6.4 | -1.5
CS(=O)(=O)c1sc(C#N)c2c1C(=O)CC(c1ccccc1)C2 (stereo not drawn) | -19.9 | -18.8 | 31.1* | 8.0 | -14.9 | 75.8*
Cc1cc2cc(CNC(=O)c3ccc(S(=O)(=O)N4CCOCC4)cc3)ccc2n1C | -7.0 | -2.1 | 1.7 | 2.1 | -15.5 | 39.2*
Cc1onc(-c2ccccc2)c1C(=O)NNC(=S)NC(=O)c1ccc(Cl)cc1Cl | -8.5 | 30.3* | -1.5 | 113.2* | -13.0 | 2.5
CCn1c(SCC(=O)NNC(=O)c2ccc(C)cc2)nnc1C(C)C | 0.2 | -4.2 | 3.1 | 0.9 | 15.2* | -14.6
